In ChEMBL document CHEMBL2417509, “Synthesis and biological evaluation of prodigiosene conjugates of porphyrin, estrone and 4-hydroxytamoxifen” (2013):

Legend:
Assay type in all cases: functional
RXF 393 = test: Cytotoxicity against human RXF393 cells after 2 days by sulforhodamine B assay; settings: RXF 393, 48 h
In short: (§1)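 NCI60 multi-dose screen, 59 human tumour lines available. Cells exposed to compound across a 5-log mol/L concentration range for 2 days, then fixed and stained with sulphorhodamine B, optical density read. Growth inhibition calculated against time-zero control and untreated cells. GI50 derived from the dose series, average of two replicates.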

NCI-H322M = test: Cytotoxicity against human NCI-H322M cells after 2 days by sulforhodamine B assay; settings: 48 h; in short: as §1
SK-MEL-28 = test: Cytotoxicity against human SK-MEL-28 cells after 2 days by sulforhodamine B assay; settings: SK-MEL-28, 48 h; in short: as §1
SNB-19 = test: Cytotoxicity against human SNB19 cells after 2 days by sulforhodamine B assay; settings: SNB-19, 48 h
In short: (§2)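 NCI DTP NCI60 multi-dose screen (59 human tumour lines available). Cells exposed to compound over a 5-log mol/L concentration range for 2 days, then fixed and stained with sulphorhodamine B, with optical density read. Growth inhibition calculated relative to time-zero cells and untreated cells, giving GI50 (half-maximal growth inhibition concentration). Average of two replicates.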

[1] = Cytotoxicity against human NCI-ADR-RES cells after 2 days by sulforhodamine B assay; settings: 48 h; in short: as §1
U-251 = test: Cytotoxicity against human U251 cells after 2 days by sulforhodamine B assay; settings: U-251, 48 h; in short: as §2
SK-OV-3 = test: Cytotoxicity against human SKOV3 cells after 2 days by sulforhodamine B assay; settings: SK-OV-3, 48 h; in short: as §1
A498 = test: Cytotoxicity against human A498 cells after 2 days by sulforhodamine B assay; settings: A498, 48 h; in short: as §1
MDA-MB-468 = test: Cytotoxicity against human MDA-MB-468 cells after 2 days by sulforhodamine B assay; settings: MDA-MB-468, 48 h; in short: as §1
HL-60(TB) = test: Cytotoxicity against human HL-60(TB) cells after 2 days by sulforhodamine B assay; settings: HL-60, 48 h
In short: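 NCI60 multi-dose screen: cells exposed to compound over a 5-log mol/L concentration range for 2 days, then fixed and stained with sulphorhodamine B and optical density read. Growth inhibition calculated relative to time-zero control and untreated cells; GI50 reported as average of two replicates.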

786-0 = test: Cytotoxicity against human 786-0 cells after 2 days by sulforhodamine B assay; settings: 786-0, 48 h; in short: as §1
SNB-75 = test: Cytotoxicity against human SNB75 cells after 2 days by sulforhodamine B assay; settings: SNB-75, 48 h; in short: as §2
IGROV-1 = test: Cytotoxicity against human IGROV1 cells after 2 days by sulforhodamine B assay; settings: IGROV-1, 48 h; in short: as §1
LOX IMVI = test: Cytotoxicity against human LOXIMVI cells after 2 days by sulforhodamine B assay; settings: 48 h; in short: as §1
BT-549 = test: Cytotoxicity against human BT549 cells after 2 days by sulforhodamine B assay; settings: BT-549, 48 h; in short: as §1
MOLT-4 = test: Cytotoxicity against human MOLT4 cells after 2 days by sulforhodamine B assay; settings: MOLT-4, 48 h; in short: as §1
HT-29 = test: Cytotoxicity against human HT-29 cells after 2 days by sulforhodamine B assay; settings: HT-29, 48 h; in short: as §1
SK-MEL-5 = test: Cytotoxicity against human SK-MEL-5 cells after 2 days by sulforhodamine B assay; settings: SK-MEL-5, 48 h; in short: as §1
SF-268 = test: Cytotoxicity against human SF268 cells after 2 days by sulforhodamine B assay; settings: SF-268, 48 h; in short: as §1
NCI-H23 = test: Cytotoxicity against human NCI-H23 cells after 2 days by sulforhodamine B assay; settings: NCI-H23, 48 h; in short: as §1
UACC-62 = test: Cytotoxicity against human UACC62 cells after 2 days by sulforhodamine B assay; settings: UACC-62, 48 h; in short: as §2
T47D = test: Cytotoxicity against human T47D cells after 2 days by sulforhodamine B assay; settings: 48 h; in short: as §2
HCC 2998 = test: Cytotoxicity against human HCC2998 cells after 2 days by sulforhodamine B assay; settings: HCC 2998, 48 h; in short: as §1
NCI-H522 = test: Cytotoxicity against human NCI-H522 cells after 2 days by sulforhodamine B assay; settings: NCI-H522, 48 h; in short: as §1
HOP-92 = test: Cytotoxicity against human HOP92 cells after 2 days by sulforhodamine B assay; settings: HOP-92, 48 h; in short: as §1
MDA-MB-231 = test: Cytotoxicity against human MDA-MB-231 cells after 2 days by sulforhodamine B assay; settings: MDA-MB-231, 48 h; in short: as §1
RPMI-8226 = test: Cytotoxicity against human RPMI8226 cells after 2 days by sulforhodamine B assay; settings: RPMI-8226, 48 h; in short: as §1
M14 = test: Cytotoxicity against human M14 cells after 2 days by sulforhodamine B assay; settings: M14, 48 h; in short: as §1
[2] = read-out: LC50 (the source's name)

Compound `CC/C(=C(/c1ccc(OCCN(C)C)cc1)c1ccc(OC(=O)CCC(=O)C2=C(C)/C(=C/c3[nH]c(-c4ccc[nH]4)cc3OC)N=C2C)cc1)c1ccccc1` has a GI50 (RXF 393) of 2.35 µM, an LC50 (concentration killing 50% of cells) (RXF 393) of 73.3 µM and a TGI (RXF 393) of 13 µM. It also gave a GI50 (NCI-H322M) of 11.6 µM, an LC50 (concentration killing 50% of cells) (NCI-H322M) of 57.5 µM and a TGI (NCI-H322M) of 25.7 µM. The GI50 (SK-MEL-28) was 2.94 µM, the LC50 (SK-MEL-28) was 46.3 µM and the TGI (SK-MEL-28) was 12.7 µM. It also gave a GI50 (SNB-19) of 5.49 µM, a TGI (SNB-19) of 21.9 µM and a CC50 (SNB-19; [2]) of 65.9 µM. For the same compound, the GI50 [1] was 3.63 µM, the TGI [1] was 16.1 µM and the CC50 [1, 2] was 74.5 µM. It also gave a GI50 (U-251) of 1.52 µM, an LC50 (U-251) of 33.2 µM and a TGI (U-251) of 7.17 µM. The GI50 (SK-OV-3) was 7.17 µM, the LC50 (concentration killing 50% of starting cells) (SK-OV-3) was > 100 µM and the TGI (SK-OV-3) was 30.1 µM. The GI50 (A498) was 2.96 µM, the LC50 (A498) was 44.2 µM and the TGI (A498) was 16.8 µM. The GI50 (MDA-MB-468) was 3.06 µM, the LC50 (MDA-MB-468) was 61.3 µM and the TGI (MDA-MB-468) was 15.5 µM. The GI50 (HL-60(TB)) was 3.16 µM, the TGI (HL-60(TB)) was 8.98 µM and the CC50 (HL-60(TB); [2]) was > 100 µM. For the same compound, the GI50 (786-0) was 2.19 µM, the LC50 (concentration killing 50% of cells) (786-0) was > 100 µM and the TGI (786-0) was 5.77 µM. It also gave a GI50 (SNB-75) of 2.47 µM, an LC50 (concentration killing 50% of starting cells) (SNB-75) of 62.9 µM and a TGI (SNB-75) of 9.92 µM. For the same compound, the GI50 (IGROV-1) was 3.66 µM, the LC50 (IGROV-1) was > 100 µM and the TGI (IGROV-1) was 15.3 µM. It also gave a GI50 (LOX IMVI) of 0.44 µM, an LC50 (LOX IMVI) of 5.13 µM and a TGI (LOX IMVI) of 1.62 µM. The GI50 (BT-549) was 4.29 µM, the LC50 (concentration killing 50% of cells present at time zero) (BT-549) was 66.9 µM and the TGI (BT-549) was 21.5 µM. For the same compound, the GI50 (MOLT-4) was 0.98 µM, the TGI (MOLT-4) was 4.22 µM and the CC50 (MOLT-4; [2]) was > 100 µM. The GI50 (HT-29) was 0.44 µM, the LC50 (HT-29) was 45.7 µM and the TGI (HT-29) was 11.1 µM. The GI50 (SK-MEL-5) was 1.53 µM, the LC50 (concentration killing 50% of cells) (SK-MEL-5) was 5.25 µM and the TGI (SK-MEL-5) was 3.22 µM. The GI50 (SF-268) was 2.63 µM, the LC50 (concentration killing 50% of cells) (SF-268) was > 100 µM and the TGI (SF-268) was 18.3 µM. For the same compound, the GI50 (NCI-H23) was 4.03 µM, the LC50 (concentration killing 50% of cells) (NCI-H23) was 70 µM and the TGI (NCI-H23) was 18.7 µM. It also gave a GI50 (UACC-62) of 1.81 µM, a TGI (UACC-62) of 3.78 µM and a CC50 (UACC-62; [2]) of 7.88 µM. For the same compound, the GI50 (T47D) was 1.35 µM, the LC50 (concentration killing 50% of cells) (T47D) was > 100 µM and the TGI (T47D) was 8.13 µM. For the same compound, the GI50 (HCC 2998) was 3.83 µM, the LC50 (50% lethal concentration) (HCC 2998) was 39.9 µM and the TGI (HCC 2998) was 14.3 µM. For the same compound, the GI50 (NCI-H522) was 1.95 µM, the LC50 (NCI-H522) was 28 µM and the TGI (NCI-H522) was 5.89 µM. The GI50 (HOP-92) was 0.76 µM, the TGI (HOP-92) was 4.12 µM and the CC50 (HOP-92; [2]) was 26.4 µM. It also gave a GI50 (MDA-MB-231) of 0.45 µM, an LC50 (MDA-MB-231) of 20.3 µM and a TGI (MDA-MB-231) of 2.43 µM. For the same compound, the GI50 (RPMI-8226) was 1.65 µM, the LC50 (concentration killing 50% of cells present at time zero) (RPMI-8226) was > 100 µM and the TGI (RPMI-8226) was 5.64 µM. For the same compound, the GI50 (M14) was 2.09 µM, the TGI (M14) was 5.19 µM and the CC50 (M14; [2]) was > 100 µM.
